Published values from different studies.
Compare with care: the assays were run in different laboratories. pEC50: −log10 of the molar value.
Read-out: cell growth or viability

| SMILES | cell line | test | setting | measurement | result |
| --- | --- | --- | --- | --- | --- |
| CCOC(=O)c1cc(-c2ccc(OCC)cc2)oc1-c1ccc(Cl)cc1 | U2OS | MTT | 48 h | pEC50 | 3.72 |
| Cc1nc(Nc2ncc(C(=O)Nc3c(C)cccc3Cl)s2)cc(N2CC[C@H](O)C2)n1 | P3HR-1 | ATP luminescence | 10 µM, 72 h | inhibition | 51% |
| CCOc1ccc(-c2cc(C(=O)O)c(-c3ccc(Cl)cc3)o2)cc1 | U2OS | MTT | 48 h | pEC50 | 4.32 |
| CCC(=CCc1c(O)cc2c(c1O)C(=O)CC(c1ccc(O)cc1)O2)CC (stereo in doubt) | HeLa | MTT | 6.25 µM, 48 h | inhibition | 9.54% |
| CCOc1ccc(C(=O)CC(SCc2ccc(Cl)cc2)C(=O)OC)cc1 (centres unmarked) | U2OS | MTT | 48 h | pEC50 | 4.80 |
| Cc1cc(=O)oc2cc(OCCCCSC#N)ccc12 | HeLa | SRB |  | GI50 | 1.9 µM |
| CCC(=CCc1c(O)cc2c(c1O)C(=O)C[C@H](c1ccccc1O)O2)CC | HeLa | MTT | 120 µM, 48 h | inhibition | 81.5% |
| Cc1c(Cl)c(=O)oc2cc(OCCCCSC#N)ccc12 | HeLa | SRB |  | GI50 | 6.2 µM |
| C[C@H](Nc1ccc2c(c1)OCCn1cc(N3C(=O)OC[C@H]3C(F)F)nc1-2)C(N)=O | Detroit 562 | ATP luminescence | 5 days | pEC50 | 7.08 |
| N#CSCc1cc(=O)oc2cc(O)ccc12 | HeLa | SRB |  | GI50 | 3.7 µM |
| C=C(NC(=O)C(=C)NC(=O)c1csc(C2=N[C@@H]3c4csc(n4)[C@H]4NC(=O)c5csc(n5)[C@H]([C@](C)(O)[C@@H](C)O)NC(=O)[C@H]5CSC(=N5)/C(=C/C)NC(=O)[C@H]([C@@H](C)O)NC(=O)c5csc(n5)[C@]3(CC2)NC(=O)[C@H](C)NC(=O)C(=C)NC(=O)[C@H](C)NC(=O)[C@H]([C@@H](C)CC)N[C@@H]2C=Cc3c([C@H](C)O)cc(nc3[C@H]2O)C(=O)O[C@@H]4C)n1)C(N)=O | NCI-H1792 |  |  | pEC50 | 5.49 |
